Laboratory results as given in ChEMBL document CHEMBL4396871, “Leveraging a Low-Affinity Diazaspiro Orthosteric Fragment to Reduce Dopamine D3 Receptor (D3R) Ligand Promiscuity across Highly Conserved Aminergic G-Protein-Coupled Receptors (GPCRs)” (J Med Chem, 2019).
Blank lines part the entries; values can stand above or below the compound they belong to.

How the values were obtained:
[1] = biological target: Mu-type opioid receptor (Homo sapiens) (UniProt P35372); experiment: Displacement of [3H]-DAMGO from human MOR stably expressed in HEK cell membranes at 10 uM after 90 mins by microbeta scintillation counting method relative to control
Sequence of Mu-type opioid receptor (Homo sapiens) (P35372 whole entry): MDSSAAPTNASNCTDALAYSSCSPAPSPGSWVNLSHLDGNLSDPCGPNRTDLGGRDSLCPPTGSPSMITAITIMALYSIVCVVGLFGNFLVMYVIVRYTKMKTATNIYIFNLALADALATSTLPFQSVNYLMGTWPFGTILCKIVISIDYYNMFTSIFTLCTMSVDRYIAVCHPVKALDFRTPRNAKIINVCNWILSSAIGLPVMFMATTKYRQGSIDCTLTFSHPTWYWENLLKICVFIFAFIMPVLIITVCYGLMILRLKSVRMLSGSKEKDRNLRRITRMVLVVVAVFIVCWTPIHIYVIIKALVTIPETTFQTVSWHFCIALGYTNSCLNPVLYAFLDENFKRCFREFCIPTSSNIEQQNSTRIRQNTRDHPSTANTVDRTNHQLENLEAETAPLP
Method in brief: (§1)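 Primary screen at 10 μM compound, expressed as % receptor inhibition, from at least three experiments.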

[2] = biological target: T1, D2 dopamine receptor (Homo sapiens, UniProt P14416); experiment: Displacement of [3H]N-methylspiperone from recombinant human D2 receptor stably expressed in fibroblast at 10 uM measured after 90 mins by microbeta scintillation counting method relative to control; settings: fibroblasts stably expressing recombinant human D2 receptor, probe [3H]N-methylspiperone
T1 sequence (P14416 whole entry): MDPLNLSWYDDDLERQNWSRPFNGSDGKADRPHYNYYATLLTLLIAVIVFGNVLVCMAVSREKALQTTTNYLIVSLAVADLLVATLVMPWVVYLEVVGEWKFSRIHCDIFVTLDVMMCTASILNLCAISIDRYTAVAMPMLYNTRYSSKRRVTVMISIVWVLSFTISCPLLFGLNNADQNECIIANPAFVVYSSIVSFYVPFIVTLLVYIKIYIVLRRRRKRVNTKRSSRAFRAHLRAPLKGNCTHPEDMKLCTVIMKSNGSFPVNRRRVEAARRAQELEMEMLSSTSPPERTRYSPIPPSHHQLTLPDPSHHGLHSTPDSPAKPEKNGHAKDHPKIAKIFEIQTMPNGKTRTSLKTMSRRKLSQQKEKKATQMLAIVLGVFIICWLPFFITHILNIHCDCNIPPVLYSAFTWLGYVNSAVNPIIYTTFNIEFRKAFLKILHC

[3] = biological target: D(4) dopamine receptor (Homo sapiens) (UniProt P21917); experiment: Displacement of [3H]N-methylspiperone from recombinant human D4 receptor stably expressed in HEK cell membranes at 10 uM measured after 90 mins by microbeta scintillation counting method relative to control
Sequence of D(4) dopamine receptor (Homo sapiens) (P21917 whole entry): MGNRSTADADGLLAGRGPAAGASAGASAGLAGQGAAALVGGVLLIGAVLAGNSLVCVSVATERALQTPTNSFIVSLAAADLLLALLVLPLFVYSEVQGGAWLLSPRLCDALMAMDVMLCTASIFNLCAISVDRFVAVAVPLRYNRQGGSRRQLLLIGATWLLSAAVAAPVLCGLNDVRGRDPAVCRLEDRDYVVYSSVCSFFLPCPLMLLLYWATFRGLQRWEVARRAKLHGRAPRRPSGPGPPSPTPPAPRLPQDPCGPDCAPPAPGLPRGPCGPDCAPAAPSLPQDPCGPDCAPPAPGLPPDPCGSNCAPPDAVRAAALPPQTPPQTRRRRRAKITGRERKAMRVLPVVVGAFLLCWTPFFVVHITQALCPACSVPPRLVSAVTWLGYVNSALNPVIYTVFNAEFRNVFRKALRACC

[4] = biological target: D(1B) dopamine receptor (Homo sapiens, UniProt P21918); experiment: Displacement of [3H]-SCH23390 from recombinant human D5 receptor transiently expressed in HEK cell membranes at 10 uM measured after 90 mins by microbeta scintillation counting method relative to control; method in brief: as §1
[5] = biological target: 5-hydroxytryptamine receptor 1A (Homo sapiens, UniProt P08908); experiment: Displacement of [3H]-Way100635 from recombinant human 5HT1A receptor transiently expressed in CHO cell membranes measured after 90 mins by microbeta scintillation counting method
Sequence of 5-hydroxytryptamine receptor 1A (P08908 whole entry): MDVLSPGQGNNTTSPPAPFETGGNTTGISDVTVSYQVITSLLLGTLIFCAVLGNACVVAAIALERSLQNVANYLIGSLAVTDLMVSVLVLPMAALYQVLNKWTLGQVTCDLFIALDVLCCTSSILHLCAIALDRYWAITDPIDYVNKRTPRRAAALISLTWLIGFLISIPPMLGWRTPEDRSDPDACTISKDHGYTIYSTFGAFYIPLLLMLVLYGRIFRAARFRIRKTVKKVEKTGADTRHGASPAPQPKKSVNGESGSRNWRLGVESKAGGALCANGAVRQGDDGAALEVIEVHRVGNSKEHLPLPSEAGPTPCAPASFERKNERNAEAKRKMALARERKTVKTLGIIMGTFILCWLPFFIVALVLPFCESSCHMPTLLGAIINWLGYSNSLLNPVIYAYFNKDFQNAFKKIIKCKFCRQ

[6] = biological target: T2, 5-hydroxytryptamine receptor 1B (Homo sapiens, UniProt P28222); experiment: Displacement of [3H]-5-CT from recombinant human 5HT1B receptor stably expressed in HEK cell membranes at 10 uM measured after 90 mins by microbeta scintillation counting method relative to control; method in brief: as §1
T2 sequence (P28222 whole entry): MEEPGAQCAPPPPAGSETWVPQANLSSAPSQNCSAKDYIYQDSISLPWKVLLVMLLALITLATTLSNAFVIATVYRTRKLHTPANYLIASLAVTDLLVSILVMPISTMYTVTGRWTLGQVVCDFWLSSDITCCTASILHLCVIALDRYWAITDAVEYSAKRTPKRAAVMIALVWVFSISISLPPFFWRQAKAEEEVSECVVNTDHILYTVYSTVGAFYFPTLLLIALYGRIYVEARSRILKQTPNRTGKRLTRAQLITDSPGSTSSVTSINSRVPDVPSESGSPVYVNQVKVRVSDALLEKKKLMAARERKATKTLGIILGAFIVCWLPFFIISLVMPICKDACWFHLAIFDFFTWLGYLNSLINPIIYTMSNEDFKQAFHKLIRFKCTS

[7] = biological target: T3, 5-hydroxytryptamine receptor 2A (Homo sapiens, UniProt P28223); experiment: Displacement of [3H]-ketanserin from 5HT2A receptor (unknown origin) at 10 uM measured after 90 mins by microbeta scintillation counting method relative to control; method in brief: as §1
T3 sequence (P28223 whole entry): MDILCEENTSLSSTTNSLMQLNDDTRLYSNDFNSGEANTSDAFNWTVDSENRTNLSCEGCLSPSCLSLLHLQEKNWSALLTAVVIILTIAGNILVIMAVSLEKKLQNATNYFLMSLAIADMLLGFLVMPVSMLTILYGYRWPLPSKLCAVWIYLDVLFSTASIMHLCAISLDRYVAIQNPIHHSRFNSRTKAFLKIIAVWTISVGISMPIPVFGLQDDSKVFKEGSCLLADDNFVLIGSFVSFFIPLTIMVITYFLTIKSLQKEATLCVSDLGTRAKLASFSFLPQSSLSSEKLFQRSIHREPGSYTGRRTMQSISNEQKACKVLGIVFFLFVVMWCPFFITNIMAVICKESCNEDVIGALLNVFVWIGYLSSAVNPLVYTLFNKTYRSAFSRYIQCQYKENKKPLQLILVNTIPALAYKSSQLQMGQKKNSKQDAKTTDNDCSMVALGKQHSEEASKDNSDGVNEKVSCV

[8] = biological target: 5-hydroxytryptamine receptor 2C (Homo sapiens) (UniProt P28335); experiment: Displacement of [3H]-mesulergine from recombinant human 5HT2C receptor transiently expressed in HEKT cell membranes at 10 uM measured after 90 mins by microbeta scintillation counting method relative to control; method in brief: as §1
[9] = biological target: 5-hydroxytryptamine receptor 3A (Homo sapiens) (UniProt P46098); experiment: Displacement of [3H]-GR65630 from recombinant human 5HT3 receptor transiently expressed in HEKT cell membranes at 10 uM measured after 90 mins by microbeta scintillation counting method relative to control; method in brief: as §1
Sequence of 5-hydroxytryptamine receptor 3A (Homo sapiens) (P46098 whole entry): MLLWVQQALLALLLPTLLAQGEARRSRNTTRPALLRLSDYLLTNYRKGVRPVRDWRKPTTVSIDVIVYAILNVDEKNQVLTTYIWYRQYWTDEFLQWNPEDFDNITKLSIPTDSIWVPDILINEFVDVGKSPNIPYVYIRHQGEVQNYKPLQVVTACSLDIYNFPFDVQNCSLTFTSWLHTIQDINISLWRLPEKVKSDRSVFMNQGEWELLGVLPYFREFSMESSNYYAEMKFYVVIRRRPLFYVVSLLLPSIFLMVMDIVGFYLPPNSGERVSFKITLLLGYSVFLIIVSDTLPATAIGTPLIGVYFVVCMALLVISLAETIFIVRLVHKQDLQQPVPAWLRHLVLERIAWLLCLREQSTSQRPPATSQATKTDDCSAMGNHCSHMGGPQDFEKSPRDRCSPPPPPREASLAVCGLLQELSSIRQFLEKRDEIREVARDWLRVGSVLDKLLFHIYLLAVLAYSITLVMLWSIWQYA

[10] = biological target: 5-hydroxytryptamine receptor 5A (Homo sapiens) (UniProt P47898); experiment: Displacement of [3H]-LSD from recombinant human 5HT5A receptor stably expressed in Flp-In-CHO cell membranes at 10 uM measured after 90 mins by microbeta scintillation counting method relative to control; method in brief: as §1
Sequence of 5-hydroxytryptamine receptor 5A (Homo sapiens) (P47898 whole entry): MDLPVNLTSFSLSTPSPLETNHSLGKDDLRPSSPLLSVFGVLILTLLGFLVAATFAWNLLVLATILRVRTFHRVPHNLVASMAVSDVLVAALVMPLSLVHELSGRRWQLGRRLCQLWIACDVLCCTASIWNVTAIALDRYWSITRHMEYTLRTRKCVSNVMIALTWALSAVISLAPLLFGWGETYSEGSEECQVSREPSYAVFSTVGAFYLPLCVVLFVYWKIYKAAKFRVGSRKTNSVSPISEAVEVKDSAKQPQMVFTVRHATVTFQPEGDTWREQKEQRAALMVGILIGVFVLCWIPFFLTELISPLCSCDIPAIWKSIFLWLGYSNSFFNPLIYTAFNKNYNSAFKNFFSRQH

[11] = biological target: T4, 5-hydroxytryptamine receptor 7 (Homo sapiens, UniProt P34969); experiment: Displacement of [3H]-LSD from recombinant human 5HT7A receptor stably expressed in HEK cell membranes at 10 uM measured after 90 mins by microbeta scintillation counting method relative to control; method in brief: as §1
T4 sequence (P34969 whole entry): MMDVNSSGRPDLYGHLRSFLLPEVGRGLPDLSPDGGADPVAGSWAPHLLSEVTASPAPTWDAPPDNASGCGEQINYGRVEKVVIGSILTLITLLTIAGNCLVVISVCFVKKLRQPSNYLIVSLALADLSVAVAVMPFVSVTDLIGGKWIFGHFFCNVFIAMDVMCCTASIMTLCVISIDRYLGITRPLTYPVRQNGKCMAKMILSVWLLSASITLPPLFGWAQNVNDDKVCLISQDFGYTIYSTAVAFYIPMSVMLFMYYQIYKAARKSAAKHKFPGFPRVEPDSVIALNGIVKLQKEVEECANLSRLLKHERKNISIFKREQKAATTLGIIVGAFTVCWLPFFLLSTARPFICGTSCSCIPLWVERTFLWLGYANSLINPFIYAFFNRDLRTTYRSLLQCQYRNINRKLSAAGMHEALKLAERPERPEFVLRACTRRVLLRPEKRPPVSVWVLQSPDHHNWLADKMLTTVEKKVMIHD

[12] = biological target: Muscarinic acetylcholine receptor M1 (Homo sapiens) (UniProt P11229); experiment: Displacement of [3H]-QNB/[3H]-NMS from human muscarinic M1 receptor expressed in stable CHO cells at 10 uM after 90 mins by microbeta scintillation counting method relative to control; assay type: cell-based; method in brief: as §1
Sequence of Muscarinic acetylcholine receptor M1 (Homo sapiens) (P11229 whole entry): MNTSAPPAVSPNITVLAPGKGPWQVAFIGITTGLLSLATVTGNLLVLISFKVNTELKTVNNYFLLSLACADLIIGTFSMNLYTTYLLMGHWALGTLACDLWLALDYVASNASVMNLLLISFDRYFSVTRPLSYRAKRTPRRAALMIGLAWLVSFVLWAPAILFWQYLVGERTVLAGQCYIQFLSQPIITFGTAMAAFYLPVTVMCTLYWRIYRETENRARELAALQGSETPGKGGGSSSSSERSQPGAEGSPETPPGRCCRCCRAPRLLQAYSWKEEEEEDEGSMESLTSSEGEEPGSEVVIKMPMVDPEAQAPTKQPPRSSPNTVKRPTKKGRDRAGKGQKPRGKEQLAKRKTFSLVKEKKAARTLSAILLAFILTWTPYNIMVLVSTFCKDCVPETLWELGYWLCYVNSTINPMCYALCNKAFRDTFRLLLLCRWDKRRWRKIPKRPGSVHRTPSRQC

[13] = biological target: Alpha-1B adrenergic receptor (Homo sapiens, UniProt P35368); experiment: Displacement of [3H]-prazosin from recombinant human alpha1B adrenergic receptor transiently expressed in HEKT cells measured after 90 mins by microbeta scintillation counting method; assay type: cell-based
Sequence of Alpha-1B adrenergic receptor (P35368 whole entry): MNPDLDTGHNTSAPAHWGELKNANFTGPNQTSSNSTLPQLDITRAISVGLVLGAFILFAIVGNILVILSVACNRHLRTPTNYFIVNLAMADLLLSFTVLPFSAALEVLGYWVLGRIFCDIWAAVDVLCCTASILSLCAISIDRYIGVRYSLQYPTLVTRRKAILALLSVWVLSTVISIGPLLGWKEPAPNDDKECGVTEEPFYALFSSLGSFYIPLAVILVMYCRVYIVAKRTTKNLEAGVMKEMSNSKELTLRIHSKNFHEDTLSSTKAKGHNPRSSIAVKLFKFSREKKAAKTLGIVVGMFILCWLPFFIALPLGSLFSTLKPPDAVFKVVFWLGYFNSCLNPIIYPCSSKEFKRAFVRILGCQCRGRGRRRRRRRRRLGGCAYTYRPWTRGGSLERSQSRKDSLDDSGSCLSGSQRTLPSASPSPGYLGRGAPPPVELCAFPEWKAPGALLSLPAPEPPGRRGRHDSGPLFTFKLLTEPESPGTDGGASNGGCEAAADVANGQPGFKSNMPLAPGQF

[14] = biological target: Neuronal acetylcholine receptor; alpha4/beta2 (Homo sapiens) (UniProt P17787+P43681); experiment: Displacement of [3H]-epibatidine from recombinant human alpha4beta2 nACHR stably expressed in HEK cells at 10 uM measured after 90 mins by microbeta scintillation counting method relative to control; assay type: cell-based; method in brief: as §1
[15] = biological target: Beta-1 adrenergic receptor (Homo sapiens) (UniProt P08588); experiment: Displacement of [125I]-pindolol from recombinant human beta1 adrenergic stably expressed in CHO Flp-In cells at 10 uM measured after 90 mins by microbeta scintillation counting method relative to control; assay type: cell-based; method in brief: as §1
[16] = biological target: T5, Sodium-dependent noradrenaline transporter (Homo sapiens, UniProt P23975); experiment: Displacement of [3H]-nisoxetine from recombinant human NET stably expressed in HEK cells measured after 90 mins by microbeta scintillation counting method; assay type: cell-based
[17] = biological target: T6, Sodium-dependent serotonin transporter (Homo sapiens, UniProt P31645); experiment: Displacement of [3H]-citalopram from recombinant human SERT stably expressed in HEK cells measured after 90 mins by microbeta scintillation counting method; assay type: cell-based
[18] = biological target: T7, D(4) dopamine receptor (Homo sapiens, UniProt P21917); experiment: Agonist activity at recombinant human D4 receptor expressed in CHOK1 cells assessed as induction of beta arrestin2 recruitment measured after 30 mins by coelenterazine-based beta-galactosidase reporter gene assay; assay type: cell-based
T7 sequence (P21917 whole entry): as the sequence (P21917 whole entry) above

[19] = biological target: T2, 5-hydroxytryptamine receptor 1B; experiment: Displacement of [3H]-5-CT from recombinant human 5HT1B receptor stably expressed in HEK cell membranes measured after 90 mins by microbeta scintillation counting method
[20] = biological target: T3, 5-hydroxytryptamine receptor 2A; experiment: Displacement of [3H]-ketanserin from 5HT2A receptor (unknown origin) measured after 90 mins by microbeta scintillation counting method
[21] = biological target: T4, 5-hydroxytryptamine receptor 7; experiment: Displacement of [3H]-LSD from recombinant human 5HT7A receptor stably expressed in HEK cell membranes measured after 90 mins by microbeta scintillation counting method
[22] = biological target: Histamine H3 receptor (Homo sapiens, UniProt Q9Y5N1); experiment: Displacement of [3H]-alpha-methylhistamine from human histamine H3 receptor stably expressed in HEK Flp-In cells at 10 uM after 90 mins by microbeta scintillation counting method relative to control; assay type: cell-based; method in brief: as §1
[23] = biological target: Muscarinic acetylcholine receptor M3 (Homo sapiens, UniProt P20309); experiment: Displacement of [3H]-QNB/[3H]-NMS from human muscarinic M3 receptor expressed in stable CHO cells at 10 uM after 90 mins by microbeta scintillation counting method relative to control; assay type: cell-based; method in brief: as §1
[24] = biological target: Muscarinic acetylcholine receptor M4 (Homo sapiens) (UniProt P08173); experiment: Displacement of [3H]-QNB/[3H]-NMS from human muscarinic M4 receptor expressed in stable CHO cells at 10 uM after 90 mins by microbeta scintillation counting method relative to control; assay type: cell-based; method in brief: as §1
[25] = biological target: Alpha-2A adrenergic receptor (Homo sapiens, UniProt P08913); experiment: Displacement of [3H]-rauwolscine from recombinant human alpha2A adrenergic receptor stably expressed in MDCK cells measured after 90 mins by microbeta scintillation counting method; assay type: cell-based
[26] = biological target: T5, Sodium-dependent noradrenaline transporter; experiment: Displacement of [3H]-nisoxetine from recombinant human NET stably expressed in HEK cells at 10 uM measured after 90 mins by microbeta scintillation counting method relative to control; assay type: cell-based; method in brief: as §1
[27] = biological target: T6, Sodium-dependent serotonin transporter; experiment: Displacement of [3H]-citalopram from recombinant human SERT stably expressed in HEK cells at 10 uM measured after 90 mins by microbeta scintillation counting method relative to control; assay type: cell-based; method in brief: as §1
[28] = biological target: T1, D2 dopamine receptor; experiment: Displacement of [3H]N-methylspiperone from recombinant human D2 receptor stably expressed in fibroblast measured after 90 mins by microbeta scintillation counting method
[29] = biological target: T7, D(4) dopamine receptor; experiment: Displacement of [3H]N-methylspiperone from recombinant human D4 receptor stably expressed in HEK cell membranes measured after 90 mins by microbeta scintillation counting method

inhibition [1]: < 50%
inhibition at […], 10 µM [2]: < 50%
inhibition [3]: < 50%
inhibition [4]: < 50%
Ki [5]: 1300 nM
inhibition [6]: < 50%
inhibition [7]: < 50%
inhibition [8]: < 50%
inhibition [9]: < 50%
inhibition [10]: < 50%
inhibition [11]: < 50%
inhibition [12]: 54%
Ki [13]: 2170 nM
inhibition [14]: < 50%
inhibition [15]: < 50%
Ki [16]: 931 nM
Ki [17]: 295 nM
SMILES: COc1ccccc1N1CCC2(CCN(CCCSc3nnc(-c4ccccc4)n3C)CC2)CC1

inhibition [1]: < 50%
EC50 [18]: 359 nM
Ki [5]: 0.9 nM
Ki [19]: 2030 nM
Ki [20]: 1410 nM
inhibition [9]: < 50%
inhibition [10]: < 50%
Ki [21]: 128 nM
inhibition [22]: < 50%
inhibition [12]: < 50%
inhibition [23]: < 50%
inhibition [24]: < 50%
Ki [13]: 94 nM
Ki [25]: 221 nM
inhibition [14]: < 50%
inhibition [15]: < 50%
inhibition [26]: < 50%
inhibition [27]: < 50%
Ki [28]: 577 nM
Ki [29]: 721 nM
SMILES: COc1ccccc1N1CCN(CCCSc2nnc(-c3ccccc3)n2C)CC1
